{
  "source": "paper PMC3694763",
  "about": "(Angewandte Chemie (International Ed. in English), 2012)",
  "key": {"[1]": {"target": "T1, thrombin (Homo sapiens, UniProt P00734)", "test": "Determination of kcat/Km, cleavage by thrombin", "assay_type": "biochemical", "details": "PPRSFL replaced with norleucine-TPRSFL"}, "[2]": {"target": "plasmin (Homo sapiens, UniProt P00747)", "sequence (P00747 97-580 limits assumed, species assumed)": "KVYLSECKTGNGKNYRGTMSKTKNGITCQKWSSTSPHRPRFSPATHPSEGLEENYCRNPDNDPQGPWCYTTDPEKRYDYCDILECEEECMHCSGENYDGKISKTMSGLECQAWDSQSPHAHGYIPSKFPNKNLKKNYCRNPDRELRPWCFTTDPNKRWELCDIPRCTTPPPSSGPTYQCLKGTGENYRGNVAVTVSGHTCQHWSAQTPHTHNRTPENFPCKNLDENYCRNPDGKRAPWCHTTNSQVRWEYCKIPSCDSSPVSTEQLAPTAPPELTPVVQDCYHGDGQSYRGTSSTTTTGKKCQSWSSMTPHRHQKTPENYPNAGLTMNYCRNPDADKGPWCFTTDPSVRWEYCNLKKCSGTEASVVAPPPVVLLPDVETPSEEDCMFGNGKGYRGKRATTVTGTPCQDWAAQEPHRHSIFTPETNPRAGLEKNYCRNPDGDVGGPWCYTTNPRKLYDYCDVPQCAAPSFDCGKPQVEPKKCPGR", "sequence (P00747 581-810 limits assumed, species assumed)": "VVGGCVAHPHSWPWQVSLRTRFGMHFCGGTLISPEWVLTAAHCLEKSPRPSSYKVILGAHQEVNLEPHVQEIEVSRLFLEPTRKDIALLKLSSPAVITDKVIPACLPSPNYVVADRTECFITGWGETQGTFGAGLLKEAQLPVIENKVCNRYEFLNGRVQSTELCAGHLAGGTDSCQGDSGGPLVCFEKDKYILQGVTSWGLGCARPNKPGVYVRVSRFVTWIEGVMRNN", "test": "Determination of kcat/Km, cleavage by plasmin", "assay_type": "biochemical", "details": "for selectivity for thrombin over plasmin (ratio of kcat/Km): kcat/Km thrombin versus plasmin"}, "[3]": {"target": "thrombin activity in developing blood clots (Mus musculus, UniProt P19221)", "test": "Tail-clip model, ratiometric Cy5/Cy7 imaging of developing blood clots", "assay_type": "in vivo", "details": "mouse tail clot"}, "[4]": {"target": "factor Xa (Homo sapiens, UniProt P00742)", "sequence (P00742 41-179 limits assumed)": "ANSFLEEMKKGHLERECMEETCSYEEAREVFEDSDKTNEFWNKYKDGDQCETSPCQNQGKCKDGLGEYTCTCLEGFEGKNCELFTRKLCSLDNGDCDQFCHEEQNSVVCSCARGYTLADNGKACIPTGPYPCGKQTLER", "sequence (P00742 235-488 limits assumed)": "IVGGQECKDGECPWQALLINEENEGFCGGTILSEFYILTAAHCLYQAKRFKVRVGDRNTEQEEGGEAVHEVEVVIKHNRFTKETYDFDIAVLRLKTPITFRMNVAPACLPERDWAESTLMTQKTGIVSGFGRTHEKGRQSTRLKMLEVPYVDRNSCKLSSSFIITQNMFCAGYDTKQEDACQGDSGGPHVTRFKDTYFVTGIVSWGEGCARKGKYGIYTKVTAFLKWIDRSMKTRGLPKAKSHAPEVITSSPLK", "test": "Determination of kcat/Km, cleavage by factor Xa", "assay_type": "biochemical", "details": "for kcat/Km for factor Xa: 150 mM NaCl, 20 mM Tris pH 7.5, 2 mM CaCl2, 1% BSA, 37°C, Cy5 fluorescence"}, "[5]": {"tested_on": "pro-coagulation enzymes (thrombin, plasmin, factor Xa)", "assay_type": "biochemical", "details": "1 µM RACPP, 50 nM enzyme, 37°C; tricine gel, Cy5/Cy7 ratio image", "outline": "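Each ratiometric probe was incubated separately with purified enzyme for set times. Cleavage products were separated on tricine-SDS polyacrylamide gels. Gels were imaged multispectrally with 620 nm excitation, collecting Cy5 (660–720 nm) and Cy7 (760–830 nm) emission. Cy5 images were divided by Cy7 images and pseudocoloured from blue (ratio minimum) to red (ratio maximum).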"}, "[6]": {"target": "MMP-9 (Homo sapiens, UniProt P14780)", "sequence (P14780 107-707)": "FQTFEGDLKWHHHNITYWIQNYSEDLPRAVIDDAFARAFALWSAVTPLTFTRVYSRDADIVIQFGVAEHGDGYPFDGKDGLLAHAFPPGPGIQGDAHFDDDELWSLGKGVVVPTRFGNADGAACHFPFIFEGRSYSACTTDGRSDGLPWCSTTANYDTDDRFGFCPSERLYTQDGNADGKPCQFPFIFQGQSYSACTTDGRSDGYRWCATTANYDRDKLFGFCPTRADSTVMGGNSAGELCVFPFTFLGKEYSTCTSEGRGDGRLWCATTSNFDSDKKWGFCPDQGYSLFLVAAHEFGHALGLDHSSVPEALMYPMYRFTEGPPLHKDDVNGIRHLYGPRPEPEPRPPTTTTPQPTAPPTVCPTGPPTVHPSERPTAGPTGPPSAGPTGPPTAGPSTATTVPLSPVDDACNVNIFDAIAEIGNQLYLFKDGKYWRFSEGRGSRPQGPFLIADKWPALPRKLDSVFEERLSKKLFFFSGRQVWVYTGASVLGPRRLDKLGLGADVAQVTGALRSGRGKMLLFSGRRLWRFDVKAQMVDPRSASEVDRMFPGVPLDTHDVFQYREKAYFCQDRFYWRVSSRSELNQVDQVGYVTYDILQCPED", "test": "Addition of purified MMP-9 to developing blood pools of injected mice", "assay_type": "in vivo, mouse", "details": "blood pool of injected mice; MMP-9 1 µl of 1.5 µM, 10 minutes"}, "[7]": {"target": "T1, thrombin", "assay_type": "biochemical", "details": "probe diluted in mouse plasma", "outline": "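Probe construction: Cy5 sits on the polycationic domain and the Cy7 acceptor on the polyanionic domain, joined by a thrombin-cleavable linker, so the intact probe undergoes FRET. Emission spectra were recorded in mouse plasma in a cuvette spectrofluorometer before and after adding purified thrombin. Cy5 emission peaks near 670 nm and Cy7 re-emission near 780 nm.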"}},
  "data": [
    {"substance": "Cy7-NH-e9-c(S-Peg12)oNLeTPRSFL-r9-c(Cy5)-CONH2 [RACPPNleTPRSFL]", "values": [
      {"measurement": "acceleration of thrombin cleavage relative to RACPPPPRSFL", "setting": "[1]", "value": "approximately 90 fold"},
      {"measurement": "selectivity for thrombin over plasmin (ratio of kcat/Km)", "setting": "[2]", "value": 52.5, "unit": "fold"},
      {"measurement": "Cy5/Cy7 ratio at 15 minutes post injury", "setting": "[3]; 10 nmol", "value": 7.2},
      {"measurement": "change of Cy5/Cy7 ratio at 15 minutes post injury", "setting": "[3]; 10 nmol", "value": "tenfold"},
      {"measurement": "Cy5/Cy7 ratio at one minute post injury", "setting": "[3]; 10 nmol, n = 3, mean (±SD)", "value": "0.75(±0.11)"},
      {"measurement": "Cy5/Cy7 ratio at five minutes post injury", "setting": "[3]; 10 nmol, n = 3, p = 0.01 vs one minute", "value": "3.1(±0.45)"}
    ]},
    {"substance": "Cy7-NH-e9-c(S-Peg12)oDPRSFL-r9-c(Cy5)-CONH2 [RACPPDPRSFL]", "values": [
      {"measurement": "kcat/Km for plasmin", "setting": "[2]; 150 mM NaCl, 20 mM Tris pH 7.5, 2 mM CaCl2, 1% BSA, 37°C, Cy5 fluorescence", "value": 10000, "unit": "M⁻¹ s⁻¹"},
      {"measurement": "selectivity for thrombin over plasmin (ratio of kcat/Km)", "setting": "[2]", "value": "less than 2 fold"},
      {"measurement": "kcat/Km for factor Xa", "setting": "[4]", "value": 6200, "unit": "M⁻¹ s⁻¹"},
      {"measurement": "selectivity for thrombin over factor Xa (ratio of kcat/Km)", "setting": "[4]; kcat/Km thrombin versus factor Xa", "value": "less than 2 fold"}
    ]},
    {"substance": "Cy7-NH-e9-c(S-Peg12)oPLGC(Me)AG-r9-c(Cy5)-CONH2 [RACPPPLGC(Me)AG]", "values": [
      {"measurement": "cleavage by thrombin, plasmin, factor Xa on SDS-PAGE (selectivity)", "setting": "[5]", "value": "not cleaved by any of the pro-coagulation enzymes"},
      {"measurement": "Cy5/Cy7 emission ratio at the wound site over 40 minutes of clotting", "setting": "[3]; 10 nmol control probe", "value": "low and stable"},
      {"measurement": "ratiometric contrast after local addition of purified MMP-9", "setting": "[6]", "value": "spectacular local ratiometric contrast"}
    ]},
    {"substance": "lepirudin [reference compound]", "values": [
      {"measurement": "effect on cleavage and ratio change of RACPPNleTPRSFL", "setting": "[3]; lepirudin 0.5 mg/mouse immediately prior to probe injection", "value": "inhibited the cleavage and ratio change"}
    ]},
    {"substance": "Cy7-NH-e9-c(S-Peg12)oPPRSFL-r9-c(Cy5)-CONH2 [RACPPPPRSFL]", "values": [
      {"measurement": "cleavage by thrombin, plasmin, factor Xa on SDS-PAGE (selectivity)", "setting": "[5]", "value": "selective for thrombin"},
      {"measurement": "selectivity for thrombin over plasmin (ratio of kcat/Km)", "setting": "[2]", "value": 14.3, "unit": "fold"},
      {"measurement": "kcat/Km for factor Xa", "setting": "[4]", "value": "no detectable activity"},
      {"measurement": "change in Cy5/Cy7 ratio from one to five minutes post injury", "setting": "[3]; 10 nmol", "value": "no significant change"},
      {"measurement": "time post injury at which a Cy5/Cy7 ratio increase was detectable", "setting": "[3]; 10 nmol probe", "value": 10, "unit": "min"},
      {"measurement": "change in the Cy5/Cy7 emission ratio on addition of purified thrombin", "setting": "[7]; cuvet spectrofluorometer", "value": 34, "unit": "fold"},
      {"measurement": "increase in Cy5 emission on addition of purified thrombin", "setting": "[7]; approx. 670 nm", "value": 8.8, "unit": "fold"},
      {"measurement": "decrease in Cy7 re-emission on addition of purified thrombin", "setting": "[7]; approx. 780 nm", "value": 3.8, "unit": "fold"}
    ]}
  ]
}
